According to ChEMBL document CHEMBL1135990, “Design of selective thrombin inhibitors based on the (R)-Phe-Pro-Arg sequence” (J Med Chem, 2002):

Assays:
Prothrombin [1] = molecular target: T1, Prothrombin (Homo sapiens, UniProt P00734); assay: In vitro inhibition of human thrombin.
Serine protease 1 [2] = molecular target: T2, Serine protease 1 (Homo sapiens, UniProt P07477); assay: In vitro inhibition of human trypsin.
How it was run: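 Human pancreatic trypsin, chromogenic substrate S2222, 50 mM HEPES/150 mM NaCl pH 8.0. Kinetic assay over 15 min after starting with substrate at four concentrations. Ki taken from 1/V versus 1/S plot.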

Prothrombin [3] = molecular target: T1, Prothrombin; assay: Percentage inhibition against of human thrombin at dose of 10 X E-6 M
Serine protease 1 [4] = molecular target: T2, Serine protease 1; assay: Percentage inhibition against human trypsin at dose of 10 X E-4 M
Serine protease 1 [5] = molecular target: T2, Serine protease 1; assay: Percentage inhibition against human trypsin at dose of 10 X E-5 M
Serine protease 1 [6] = molecular target: T2, Serine protease 1; assay: Percentage inhibition effect human trypsin at dose of 10 X E-4 M
Prothrombin [7] = molecular target: T1, Prothrombin; assay: Percentage inhibition effect of human thrombin at dose of 10 X E-6 M
Prothrombin [8] = molecular target: T1, Prothrombin; assay: Percentage inhibition against human thrombin at dose of 10 X E-6 M
[9] = Plasma clearance in Male Sprague-Dawley rats after intravenous administration at a dose of 10 mg/kg; type: ADME, organism-based; parameters: dose 10 mg/kg, route intravenous; conditions: rat
How it was run: (§1)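 PK: male Sprague–Dawley rats (n = 3 per sampling time) given saline solution as rapid iv bolus via caudal vein; Beagle dogs (n = 2) given constant-rate iv infusion over 15 min via saphenous vein. Plasma collected into lithium heparin; drug measured by LCMS with internal standard after solid-phase extraction at pH 6.0. Parameters derived by computational PK analysis.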

[10] = Oral bioavailability in Beagle dogs after Per oral administration at dose of 50(mg/kg); type: ADME, organism-based, Canis lupus familiaris; conditions: dog, in vivo, 10 mg/kg, in the assay text read “10(mg/kg)” for “50(mg/kg)”
How it was run: (§2)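 Oral bioavailability: compound in water given by gavage to male Sprague–Dawley rats (n = 3 per sampling time) and Beagle dogs (n = 2). Plasma collected into lithium heparin (dog saphenous cannula, conscious; rat vena cava under halothane). Drug quantified by LCMS, compared with iv saline dosing; parameters from computational PK analysis.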

[11] = Alpha-elimination half-life in Male Sprague-Dawley rats after intravenous administration at a dose of 10 mg/kg; type: ADME, organism-based; parameters: dose 10 mg/kg, route intravenous; conditions: rat, in vivo; how it was run: as §1
[12] = Beta-elimination half-life in Male Sprague-Dawley rats after intravenous administration at a dose of 10 mg/kg; type: ADME, organism-based; parameters: dose 10 mg/kg, route intravenous; conditions: rat, in vivo; how it was run: as §1
[13] = Oral bioavailability in rat (Sprague-Dawley) (male) (dose 50 mg/kg p.o.); type: ADME, organism-based; conditions: in vivo; how it was run: as §2
[14] = Volume of distribution in Male Sprague-Dawley rats after intravenous administration at a dose of 10 mg/kg; type: ADME, organism-based; parameters: dose 10 mg/kg, route intravenous; conditions: rat, in vivo, read-out: Volume; how it was run: as §1
[15] = molecular target: T3, Coagulation factor VII (Homo sapiens) (UniProt P08709); assay: Percentage inhibition of Coagulation factor VIIa (FVIIa) at a concentration of 10 X E-4 M from human plasma; type: cell-free
T3 sequence (whole entry): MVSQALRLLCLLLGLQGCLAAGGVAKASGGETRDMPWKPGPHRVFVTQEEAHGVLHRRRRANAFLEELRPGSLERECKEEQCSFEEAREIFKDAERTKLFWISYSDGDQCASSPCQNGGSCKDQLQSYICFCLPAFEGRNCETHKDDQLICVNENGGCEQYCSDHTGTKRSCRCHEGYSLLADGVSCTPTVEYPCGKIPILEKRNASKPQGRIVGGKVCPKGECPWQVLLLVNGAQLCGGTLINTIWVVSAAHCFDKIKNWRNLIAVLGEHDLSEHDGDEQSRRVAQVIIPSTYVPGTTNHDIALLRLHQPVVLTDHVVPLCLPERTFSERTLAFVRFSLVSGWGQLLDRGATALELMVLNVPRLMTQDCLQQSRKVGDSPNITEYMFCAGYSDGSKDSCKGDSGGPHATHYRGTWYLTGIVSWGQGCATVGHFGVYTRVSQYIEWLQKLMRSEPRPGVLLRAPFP
How it was run: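 Human plasma FVIIa, 0.06 μg/mL final, plus recombinant tissue factor at 0.12 μg/mL final; substrate N-methylsulfonyl-D-Phe-Pro-Arg-pNA. Buffer 50 mM TRIS/100 mM NaCl pH 7.5. Compound preincubated with enzyme 15 min at room temperature, then substrate added; 30 min at 30 °C; OD 405 nm; percentage inhibition from triplicates.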

Coagulation factor X = Coagulation factor X (Bos taurus, UniProt P00743); assay: Inhibitory effect on Coagulation factor Xa (FXa) from bovine plasma; type: cell-free
How it was run: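 Bovine plasma FXa, 0.02 U/mL final, with S2222 at 0.2 mM final, in 50 mM HEPES/150 mM NaCl pH 7.5. Aqueous compound dilutions preincubated with enzyme 15 min at room temperature, then substrate added; OD 405 nm read after 30 min at 30 °C. IC50 from triplicate eight-concentration curves; Ki via Cheng–Prusoff using substrate Km.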

[16] = Plasma clearance in Beagle dogs after intravenous administration at a dose of 1 mg/kg; conditions: dog
[17] = Volume of distribution in Beagle dogs after intravenous administration at a dose of 1 mg/kg; conditions: dog, in vivo
[18] = Beta-elimination half-life in Beagle dogs after intravenous administration at a dose of 1 mg/kg; conditions: dog, in vivo
[19] = Alpha-elimination half-life in Beagle dogs after intravenous administration at a dose of 1 mg/kg; conditions: dog, in vivo
[20] = Oral bioavailability in Beagle dogs after Per oral administration at dose of 2(mg/kg); type: ADME, organism-based, Canis lupus familiaris; conditions: dog, in vivo; how it was run: as §2
[21] = Plasma clearance in Beagle dogs after intravenous administration at a dose of 1 mg/kg; type: ADME, organism-based, Canis lupus familiaris; parameters: dose 1 mg/kg, route intravenous; conditions: dog; how it was run: as §1
[22] = Volume of distribution in Beagle dogs after intravenous administration at a dose of 1 mg/kg; type: ADME, organism-based, Canis lupus familiaris; parameters: dose 1 mg/kg, route intravenous; conditions: dog, in vivo, read-out: Volume; how it was run: as §1
[23] = Beta-elimination half-life in Beagle dogs after intravenous administration at a dose of 1 mg/kg; type: ADME, organism-based, Canis lupus familiaris; parameters: dose 1 mg/kg, route intravenous; conditions: dog, in vivo; how it was run: as §1

T2 sequence (P07477 whole entry): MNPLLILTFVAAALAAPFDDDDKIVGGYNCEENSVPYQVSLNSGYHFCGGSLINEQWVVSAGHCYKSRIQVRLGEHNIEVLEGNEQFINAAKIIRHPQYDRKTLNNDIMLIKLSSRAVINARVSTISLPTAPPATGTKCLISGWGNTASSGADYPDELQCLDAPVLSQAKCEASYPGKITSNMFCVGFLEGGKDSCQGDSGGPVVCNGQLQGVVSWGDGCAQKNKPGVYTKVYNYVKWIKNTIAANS
Coagulation factor X, sequence (P00743 41-180 limits assumed): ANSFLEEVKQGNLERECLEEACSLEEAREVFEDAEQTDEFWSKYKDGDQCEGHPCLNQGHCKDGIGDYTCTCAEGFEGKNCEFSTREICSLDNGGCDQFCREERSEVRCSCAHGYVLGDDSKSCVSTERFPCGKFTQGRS
Coagulation factor X, sequence (P00743 234-492 limits assumed): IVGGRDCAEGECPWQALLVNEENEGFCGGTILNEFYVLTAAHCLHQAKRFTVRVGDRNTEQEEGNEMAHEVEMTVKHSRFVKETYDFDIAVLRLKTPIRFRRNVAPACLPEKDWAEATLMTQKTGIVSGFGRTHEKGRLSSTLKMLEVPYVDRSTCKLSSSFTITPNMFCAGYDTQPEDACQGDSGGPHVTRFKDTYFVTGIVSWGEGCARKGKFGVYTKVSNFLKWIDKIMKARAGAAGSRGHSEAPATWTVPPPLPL

Ki (Prothrombin [1])	Ki (Serine protease 1 [2])	SMILES	other results
7.1 nM	2900 nM	N=C(N)N1CCC(OCCC2CCCCN2C(=O)[C@H](CC(=O)O)NC2CCCCC2)CC1 (stereo partly specified)	–
16 nM	5000 nM	CCN(C1CCCCC1)[C@@H](CC(=O)O)C(=O)N1CCCCC1CCOC1CCN(C(=N)N)CC1 (stereo partly specified)	–
90 nM	4800 nM	CN1CCC(N[C@@H](CC(=O)O)C(=O)N2CCCC[C@H]2CCOC2CCN(C(=N)N)CC2)CC1	–
–	9200 nM	N=C(N)N1CCC(OCC[C@@H]2CCCCN2C(=O)[C@H](CC(=O)O)NCc2ccccc2)CC1	inhibition (Prothrombin [8]): 24%
32 nM	5000 nM	N=C(N)N1CCC(OCCC2CCCCN2C(=O)[C@H](CC(=O)O)NC2CCCC2)CC1 (stereo partly specified)	–
370 nM	7900 nM	N=C(N)N1CCC(OCCC2CCCCN2C(=O)[C@@H](Cc2ccccc2)NCC(=O)O)CC1 (stereo partly specified)	–
2.17 nM	1930 nM	CN(C1CCCCC1)[C@@H](CC(=O)O)C(=O)N1CCCC[C@H]1CCOC1CCN(C(=N)N)CC1	clearance [9]: 21.2 mL/min/kg; bioavailability [10]: 9%; half-life [11]: 7.2 min; half-life [12]: 48 min; bioavailability [13]: 2%; Vd [14]: 0.31 L/kg; inhibition [15]: 38.7%; Ki (Coagulation factor X): 4970 nM; clearance [16]: 6.4 mL/min/kg; Vd [17]: 0.53 L/kg; half-life [18]: 60 min; half-life [19]: 9.6 min
1.1 nM	700 nM	N=C(N)N1CCC(OCC[C@@H]2CCCCN2C(=O)[C@H](CC(=O)O)NC2CCCCCC2)CC1	–

Second part, the compound before the results:

SMILES	Ki (Prothrombin [1])	Ki (Serine protease 1 [2])	other results
N=C(N)N1CCC(OCCC2CCCCN2C(=O)[C@H](CC(=O)O)NC2CCCCCCC2)CC1 (stereo partly specified)	1.3 nM	720 nM	–
CN(C1CCCOC1)[C@@H](CC(=O)O)C(=O)N1CCCC[C@H]1CCOC1CCN(C(=N)N)CC1 (stereo partly specified)	–	–	inhibition (Prothrombin [3]): 16%; inhibition (Serine protease 1 [4]): 48%
N=C(N)N1CCC(OCCC2CCCCN2C(=O)[C@H](CC(=O)O)NC2CCOCC2)CC1 (stereo partly specified)	–	–	inhibition (Prothrombin [3]): 42%; inhibition (Serine protease 1 [5]): 23%
CN(C1CCCCCC1)[C@@H](CC(=O)O)C(=O)N1CCCC[C@H]1CCOC1CCN(C(=N)N)CC1	0.53 nM	810 nM	–
CCC(CC)N[C@@H](CC(=O)O)C(=O)N1CCCC[C@H]1CCOC1CCN(C(=N)N)CC1	9.8 nM	1400 nM	–
CN(C1CCCCC1)[C@@H](CCC(=O)O)C(=O)N1CCCC[C@H]1CCOC1CCN(C(=N)N)CC1	1.8 nM	550 nM	–
N=C(N)c1ccc(OCC[C@H]2CCCCN2C(=O)[C@@H](CC2CCCCC2)NCC(=O)O)cc1	120 nM	7300 nM	–
CN(C)CCN(C1CCCCC1)[C@@H](CC(=O)O)C(=O)N1CCCCC1CCOC1CCN(C(=N)N)CC1 (stereo partly specified)	–	–	inhibition (Serine protease 1 [6]): 0%; inhibition (Prothrombin [7]): 0%
CCS(=O)(=O)N[C@H](Cc1ccccc1)C(=O)N1CCC[C@H]1C(=O)NCC1CCN(C(=N)N)CC1	15 nM	–	–
N=C(N)N1CCC(OCCC2CCCCN2C(=O)[C@@H](CC2CCCCC2)NCC(=O)O)CC1 (stereo partly specified)	0.96 nM	370 nM	–
CN(C1CCC=CCC1)[C@@H](CC(=O)O)C(=O)N1CCCC[C@H]1CCOC1CCN(C(=N)N)CC1	0.8 nM	1100 nM	–
N=C(N)c1ccc(OCC[C@@H]2CCCCN2C(=O)[C@@H](CC2CCCCC2)NCC(=O)O)cc1	0.37 nM	89 nM	–
N=C(N)N1CCC(OCCC2CCCCN2C(=O)[C@H](CC(=O)O)NCC2CCCCC2)CC1 (stereo partly specified)	16 nM	1600 nM	–
CC1=CCN(C(=O)[C@H](Cc2cccc(C(=N)N)c2)NS(=O)(=O)c2ccc3c(c2)CCN(C)CC3)[C@@H](C(=O)O)C1	–	–	clearance [9]: 11 mL/min/kg; half-life [12]: 48 min; bioavailability [13]: 16%; Vd [14]: 0.6 L/kg; bioavailability [20]: 37%; clearance [21]: 6.9 mL/min/kg; Vd [22]: 0.53 L/kg; half-life [23]: 54 min
